UBC13 polyUb: blocks human UBC13 polyubiquitin chain formation; TR-FRET; inhibition, % at 20 µM; 330,000 tested, 0.47% active; AID 485273; in the data active = inhibition above about 45%, passing the limit was not always enough
Target sequence (P61088 whole entry, looked up): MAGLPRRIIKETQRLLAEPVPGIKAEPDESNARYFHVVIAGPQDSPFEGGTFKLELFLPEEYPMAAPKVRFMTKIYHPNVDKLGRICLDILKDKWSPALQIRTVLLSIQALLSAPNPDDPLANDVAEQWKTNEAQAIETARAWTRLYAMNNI
MEKK2wt PB1 HTS: raises or lowers MEK5 binding to wildtype human MEKK2 PB1 domain. Q9Y2U5. bead flow cytometry, Alexa488-MEK5 binding to MEKK2 WT; actives lie on both sides. binding response (% of control), % at 10 µM. 290,000 tested, 1.1% active. AID 1531; in the data active = binding response below about 67% or above about 130%
MEKK3 PB1 HTS: MEKK3-MEK5 PB1 interaction, increase or decrease; Q99759; bead-based flow cytometry, Alexa488-MEK5 binding to MEKK3; actives lie on both sides; 0 = blocked by unlabeled MEK5, 100 = vehicle; binding response (% of control), % at 10 µM; 290,000 tested, 1.4% active;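 active = binding response more than 3 SD above or below the average of its plate-row segment, actives on both sides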;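 also: Alexa488 bead fluorescence after subtracting the streptavidin-only scavenger bead signal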
Target sequence (Q99759 whole entry, looked up): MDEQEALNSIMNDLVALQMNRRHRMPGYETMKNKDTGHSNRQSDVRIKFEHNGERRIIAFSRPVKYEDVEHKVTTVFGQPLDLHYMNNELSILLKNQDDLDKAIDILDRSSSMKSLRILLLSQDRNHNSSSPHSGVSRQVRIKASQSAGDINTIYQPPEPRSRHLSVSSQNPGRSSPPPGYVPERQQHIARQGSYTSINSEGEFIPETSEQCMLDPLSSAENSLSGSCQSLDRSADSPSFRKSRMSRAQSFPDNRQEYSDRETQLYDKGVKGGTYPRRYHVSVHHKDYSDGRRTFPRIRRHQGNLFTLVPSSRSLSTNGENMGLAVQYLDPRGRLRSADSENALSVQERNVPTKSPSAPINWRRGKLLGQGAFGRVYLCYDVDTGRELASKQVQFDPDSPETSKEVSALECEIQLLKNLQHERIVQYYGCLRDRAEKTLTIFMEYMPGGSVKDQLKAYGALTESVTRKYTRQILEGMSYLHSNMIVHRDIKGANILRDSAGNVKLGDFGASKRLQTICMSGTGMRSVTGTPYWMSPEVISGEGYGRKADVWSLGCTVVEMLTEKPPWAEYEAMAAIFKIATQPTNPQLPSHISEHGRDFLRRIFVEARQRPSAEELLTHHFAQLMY
Apaf1 inhib: inhibitors of human Apaf-1 apoptosome; reconstituted apoptosome caspase-3 activity, DEVD-Rh110 fluorescence; inhibition, % at 20 µM; 330,000 tested, 0.71% active; O14727; active = inhibition of at least 40% at 20 µM;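 also: plate controls were DMSO wells for no effect and DEVD-CHO caspase inhibitor wells for full effect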
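Material: cell-free apoptosome with Apaf-1, procaspase-3 and caspase-9; Buffer or medium: Hepes pH 7.5 with detergent and BSA; Reagent: cytochrome c trigger plus (Z-DEVD)2-Rh110 caspase-3 substrate; Times: compound with Apaf-1, dATP, procaspase-3 30 min, then 50 min reaction, room temperature; Technique: Rh110 fluorescence intensity.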
MEKK2mut PB1 HTS: signal of MEK5 binding to mutant human MEKK2 PB1 domain. bead flow cytometry, Alexa488-MEK5 binding to MEKK2 mutant. percent response, % at 10 µM. 290,000 tested, 0.35% active; in the data active = percent response above about 24%, passing the limit was not always enough
Apaf-1 inh conf2: Apaf-1 inhibition, single-dose confirmed. reconstituted apoptosome, caspase-3 DEVD-Rh110 fluorescence. shares compounds with Apaf1 inhib. 1,800 tested, 25% active. inhibition, % at 20 µM. AID 504614;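 active = mean inhibition of at least 40% at 20 µM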;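 also: plate controls were DMSO wells for no effect and DEVD-CHO caspase inhibitor control wells for full effect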
Rh110 quench: Rh110 signal interference in Apaf-1 inhibitor counter-screen; shares compounds with Apaf1 inhib; Rh110 fluorescence interference, quenched caspase reaction; activation (fluorescence interference), % at 20 µM; 1,800 tested, under 10 active; AID 504615;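 active = signal rise of 40% or more at 20 µM, treated as a fluorescence artifact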
Apaf1 inh interf: counter-screen for Apaf-1 inhibitors: fluorescence interference, dose response | shares compounds with Apaf1 inhib | fluorescence interference counterscreen, Apaf-1 assay format | IC50, µM | 460 tested, under 10 active | AID 588538; call rule not given here
Starred values were filed as active, the others as inactive; x = no result shown. Sampled rows, rich in hits. Any-hit rate of the full collection: about 2.9%.

SMILES | UBC13 polyUb | MEKK2wt PB1 HTS | MEKK3 PB1 HTS | Apaf1 inhib | MEKK2mut PB1 HTS | Apaf-1 inh conf2 | Rh110 quench | others
C/C(=N\NC(=O)c1cccc(F)c1)c1ccc(NC(=O)Cc2ccccc2)cc1 | -5.9 | 103.0 | 103.0 | -4.6 | 3.0 | x | x
Cc1cc(C)cc(OCC(=O)Nc2ccc(N3CCCC3)cc2)c1 | 17.8 | 109.0 | 102.0 | 40.7* | 7.0 | 20.9 | 7.5
COc1ccc(OCc2cc(C(=O)N3CCC(OC)CC3)no2)c2ccccc12 | 0.5 | 108.0 | 103.0 | 49.3* | 7.0 | 24.9 | 6.1
CCCn1nc(C(=O)Nc2ccc(-n3cnnn3)cc2)c2ccccc2c1=O | 4.6 | x | x | 70.6* | x | 8.2 | 5.2
CCOc1cc(/C=C(\C#N)C(=O)NCc2cccnc2)ccc1O | -23.0 | 97.0 | 101.0 | 0.4 | -1.0 | x | x
O=C1c2ccccc2[C@@H]2C[C@@H](O)[C@H](Nc3cccc4ccccc34)CCN12 | x | x | x | 53.3* | x | 27.5 | 7.5
O=C(NNC(=S)NC(=O)C12CC3CC(CC(C3)C1)C2)c1ccncc1 | -28.7 | 103.0 | 103.0 | -12.8 | 2.0 | x | x
COc1ccc2[nH]c(=O)c(CN(Cc3ccccc3)C(=S)NCC3CCCO3)cc2c1 (centres undefined) | 4.5 | 85.0 | 98.0 | 9.8 | -12.0 | x | x
COc1ccc(-c2cn[nH]c2-c2ccc(OCc3ccc(F)cc3)cc2O)cc1OC | 6.5 | 100.0 | 102.0 | -2.2 | -9.0 | x | x
COc1ccccc1NC(=O)C1=C(C)NC(SCC(=O)Nc2ccc(C(=O)O)cc2)=C(C#N)C1c1cccs1 (centres undefined) | 15.2 | 109.0 | 114.0 | -3.0 | 4.0 | x | x
O=C(CNS(=O)(=O)c1ccc2ccccc2c1)OCC(=O)c1ccc(Br)s1 | -20.5 | 94.0 | 98.0 | 9.6 | -1.0 | x | x
O=C1Nc2ccc(S(=O)(=O)NCc3ccco3)c3cccc1c23 | -23.3 | 97.0 | 98.0 | 49.5* | -2.0 | 22.0 | 16.7
CC1=NN(c2ccc(C)cc2C)C(=O)C1C(c1cccc(O)c1)C1C(=O)N(c2ccc(C)cc2C)N=C1C (centres undefined) | -30.0 | 97.0 | 97.0 | 85.3* | -1.0 | 27.4 | -1.6
COc1ccc(OC)c(S(=O)(=O)Oc2ccc(N)c3ccccc23)c1 | -59.9 | x | x | 68.7* | x | 37.9 | 3.2
Cc1nnc(NC(=O)c2ccc(Br)o2)s1 | 3.3 | 111.0 | 104.0 | 3.5 | 6.0 | x | x
Oc1c(Cl)cc(Cl)c2c1NCCC2 | -15.2 | x | x | 46.6* | x | 26.6 | -1.6
Cc1ccc(NC(=O)NNS(=O)(=O)c2ccc(Br)cc2)cc1 | -2.3 | 108.0 | 104.0 | 2.7 | 9.0 | x | x
CC(C)c1ccc2[nH]c(O)c(N=NC(=O)c3cccc(S(=O)(=O)Nc4ccccc4Cl)c3)c2c1 | -27.8 | 101.0 | 105.0 | 16.1 | -1.0 | x | x
Cc1ccc(C(=O)c2c3ccc(C(F)(F)F)cc3[n+]([O-])n2CCC(N)=O)cc1 | -21.4 | 98.0 | 102.0 | 5.1 | -4.0 | x | x
Cc1ccccc1NC(=O)NC1(C(=O)N2CCC(C(N)=O)CC2)CCCCC1 | 5.3 | 101.0 | 100.0 | 0.7 | 3.0 | x | x
COC(=O)c1cccc(C(=O)Nc2ccc(C)cc2)n1 | 1.0 | 101.0 | 102.0 | 8.8 | 0.0 | x | x
Cc1cccc(C(=O)NC2C(=O)NNC2c2ccc(Cl)cc2)c1 (centres undefined) | -31.9 | 100.0 | 106.0 | 54.0* | -48.0 | 22.6 | 8.5
CC/C(=N/Nc1cccc(C)c1)c1cnnc(SC)n1 | -10.6 | 92.0 | 92.0 | 63.2* | -1.0 | 13.3 | 5.0
O=C(O)CC(NC(=O)c1sc2ccccc2c1Cl)c1ccc(OC2CCCC2)cc1 (centres undefined) | -13.6 | 93.0 | 91.0 | 44.4* | -3.0 | 10.6 | 1.0
CN(C=[N+](C)C)c1cccc2c1C(=O)c1ccccc1C2=O | -41.6 | 102.0 | 127.0 | 43.0* | 1.0 | 21.2 | 13.2
SMILES | UBC13 polyUb | MEKK2wt PB1 HTS | MEKK3 PB1 HTS | Apaf1 inhib | MEKK2mut PB1 HTS | Apaf-1 inh conf2 | Rh110 quench | others
O=C1C(Cl)=C(NCc2cccnc2)C(=O)c2ccccc21 | -447.3 | 100.0 | 99.0 | 84.7* | -2.0 | 64.9* | 7.8 | Apaf1 inh interf=>100
O=[N+]([O-])c1cc([N+](=O)[O-])c2nonc2c1Nc1ccc(O)cc1 | -181.9 | 101.0 | 104.0 | 73.9* | 10.0 | 12.9 | -2.0
Cn1nc2c3cc(F)ccc3n(Cc3ccc(F)cc3)cc-2c1=O | 3.9 | 109.0 | 107.0 | 0.8 | 12.0 | x | x
Cc1cnc(NC(=O)CSc2ncc(-c3ccccc3)n2Cc2ccco2)s1 | 1.3 | 104.0 | 101.0 | 41.9* | 0.0 | 20.5 | 11.2
CC1(C2CC2)NC(=O)N(CC(=O)NCC(=O)Nc2ccc(F)c(F)c2F)C1=O (centres undefined) | 11.2 | x | x | -8.4 | x | x | x
CCCN1C(=O)/C(=C/c2cc(C)n(C)c2C)SC1=Nc1ccc(OC)cc1 | -14.4 | x | x | 40.7* | x | 19.2 | 8.7
CN1CCN(CCc2nc3cc(NC(=O)COc4ccccc4)ccc3n2C)CC1 | 9.0 | x | x | 57.4* | x | 21.0 | 3.2
Cc1c(/C=N/Nc2nc3ccccc3[nH]2)c2ccccc2n1C | -9.1 | 168.0* | 98.0 | 43.4* | 30.0 | 7.5 | 18.1
CC(=O)Nc1ccc(S(=O)(=O)NC2=C(N3CCN(C)CC3)C(=O)c3ccccc3C2=O)cc1 | -122.4 | 107.0 | 103.0 | 60.3* | 2.0 | 46.2* | 7.4 | Apaf1 inh interf=>100
Cc1nn(C)c(C)c1NC(=O)CC12CC3CC(CC(C3)C1)C2 | -2.1 | 107.0 | 104.0 | 5.1 | 1.0 | x | x
Cc1cc(NC(=O)c2ccccc2O)nc(C)n1 | 2.2 | 105.0 | 104.0 | -3.3 | 2.0 | x | x
O=C(O)/C=C/C(=O)Nc1cccc2cccnc12 | -4.4 | 103.0 | 100.0 | 5.2 | 4.0 | x | x
CC1Cc2nc(SCC(=O)NCC3CCCO3)n(Cc3ccccc3)c(=O)c2S1 (centres undefined) | -4.4 | 97.0 | 92.0 | 4.5 | 7.0 | x | x
CC1Sc2ccc(C(=O)Nc3ccccc3OC(F)F)cc2NC1=O (centres undefined) | 1.2 | x | x | 8.8 | x | x | x
Cc1cc(C(=O)N/N=C/c2c(C)[nH]n(-c3ccccc3)c2=O)n[nH]1 | -10.3 | 107.0 | 101.0 | 76.7* | 7.0 | 80.1* | 1.9 | Apaf1 inh interf=>100
CCOc1ccccc1N(CC(=O)NC(C)(C)C)C(=O)CCC(=O)Nc1nccs1 | 2.4 | 103.0 | 99.0 | -4.4 | 4.0 | x | x
O=C(N1CCCCC1)N1CCN(C(c2ccccc2)c2ccccc2)CC1 | -1.4 | 103.0 | 106.0 | 22.5 | 0.0 | x | x
Oc1cccc2c(NC(=S)Nc3ccc(OC(F)F)cc3)cccc12 | -8.4 | 103.0 | 103.0 | 65.3* | 0.0 | 18.5 | 9.6
CN1CCN(c2ccc(-c3cccc(NC(=O)COc4ccccc4)c3)nn2)CC1 | -0.4 | x | x | 46.6* | x | 14.1 | 5.4

From PubChem BioAssay
